The values that follow come from ChEMBL document CHEMBL1126243, “A novel class of cardiotonic agents: synthesis and biological evaluation of 5-substituted 3,6-dihydrothiadiazin-2-ones with cyclic AMP phosphodiesterase inhibiting and myofibrillar calcium sensitizing properties” (J Med Chem, 1992).

For assay [1], the target named is Phosphodiesterase; PDE3 & PDE4. Nature of the assay: Inhibition of dog left ventricle sarcoplasmic reticulum bound low-Km c-AMP phosphodiesterase. It is filed as protein assay, Canis lupus familiaris. In outline:
(§1)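 SR vesicles from dog left ventricle, isolated on a sucrose gradient after Ca2+ oxalate loading. Radiochemical assay at 30 °C with 1 µM [3H]cAMP, 12 mM Tris-HCl, 0.5 mM MgCl2, 137 mM NaCl and 20 mM glucose; products separated on Dowex after 5'-nucleotidase step. Less than 25% substrate hydrolysed. Triplicates at 10 concentrations (10^-9–10^-4 M), DMSO 1%. IC50 from Hill plot of mean curve over at least 3 preparations.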

Assay [2] relates to cardiac myofibrillar ATPase (Canis familiaris). Description: Shift induced by 100 uM of compound, of the [Ca2+] concentration required for half-maximal activation of the canine cardiac myofibrillar ATPase. To be noted: Canis lupus familiaris.
Assay [3] shares this test system. Nature of the assay: Shift induced by 200 uM of compound, of the [Ca2+] concentration required for half-maximal activation of the canine cardiac myofibrillar ATPase. The settings on record: Canis lupus familiaris.
A short description of assay [4]: Inhibition of dog left ventricle sarcoplasmic reticulum bound low-Km cAMP phosphodiesterase. On the set-up: species or system Canis lupus familiaris. A digest of the protocol: as §1
Assay [5] relates to cardiac myofibrillar ATPase (Canis familiaris). Nature of the assay: Shift induced by 30 uM of compound, of the [Ca2+] concentration required for half-maximal activation of the canine cardiac myofibrillar ATPase. The settings on record: Canis lupus familiaris.
Assay [6] has the same test system. Nature of the assay: Shift induced by 1 uM of compound, of the [Ca2+] concentration required for half-maximal activation of the canine cardiac myofibrillar ATPase. The settings on record: Canis lupus familiaris.
The test system is the same in assay [7]. Nature of the assay: Shift induced by 3 uM of compound, of the [Ca2+] concentration required for half-maximal activation of the canine cardiac myofibrillar ATPase. The settings on record: Canis lupus familiaris.
The test system is the same in assay [8]. Description: Shift induced by 10 uM of compound, of the [Ca2+] concentration required for half-maximal activation of the canine cardiac myofibrillar ATPase. The settings on record: Canis lupus familiaris.
In assay [9] the test system is Canis familiaris. Description: Peak response for heart rate was determined in conscious Dog at the dose of 30 ug/kg by peroral administration and measured as% changes of control. The settings on record: route oral.
The subject of assay [10] is Canis familiaris. Description: Peak response for contractility was determined in conscious Dog at the dose of 30 ug/kg by peroral administration and measured as% changes of control. The settings on record: route oral.
Assay [11] has as its system cardiac myofibrillar ATPase (Canis familiaris). Description: Change in calcium-induced activation of canine cardiac myofibrillar ATPase at 200 uM. The settings on record: Canis lupus familiaris.
For assay [12] the test system is unchanged. Description: c[Ca2+] concentration required for half-maximal activation of the cardiac myofibrillar ATPase at 30 uM dose of the compound. The settings on record: Canis lupus familiaris.
Assay [13] shares this test system. Description: c[Ca2+] concentration required for half-maximal activation of the cardiac myofibrillar ATPase at 100 uM dose of the compound. To be noted: Canis lupus familiaris.

Take `CC1NC(=O)NN=C1c1ccc2c(c1)C(C)(C)C(=O)N2` (stereo not given): the half-maximal inhibitory concentration (IC50) (as a rule, the concentration that inhibits the measured activity by half) in assay [1] is 170 nM. For the same molecule, in assay [2], the Delta pCa50 was -0.04.
Turning to `CSC1(C)C(=O)Nc2ccc(C3=NNC(=O)SC3C)cc21` (stereo not given), the Delta pCa50 in assay [3] amounted to 0.33.
In assay [1], `CC1CC(=O)NN=C1c1ccc2c(c1)C(C)(C)C(=O)N2` (stereo not given) yielded an IC50 of 240 nM. In assay [2], the Delta pCa50 was -0.09.
In assay [4], `Cc1c(C2=NNC(=O)SC2C)ccc2c1C(C)(C)C(=O)N2` (stereo not given) gave an IC50 of 9200 nM. In addition, the Delta pCa50 in [5] was -0.07.
Consider `CC1SC(=O)NN=C1c1ccc2c(c1)C1(SCCCS1)C(=O)N2` (stereo not given), for which, in assay [4], the IC50 was 260 nM. Further, the Delta pCa50 stood at 0.12 in [6], 0.48 in [7], 0.76 in [5] and 0.65 in assay [8].
For `CC1SC(=O)NN=C1c1ccc2c(c1)C1(CCCCC1)C(=O)N2` (stereo not given), the IC50 in assay [1] amounted to 1300 nM. In addition, the Delta pCa50 in assay [5] was determined as 0.39.
Turning to `CC1SC(=O)NN=C1c1ccc2c(c1)CC(C)(C)C(=O)N2` (stereo not given), the Delta pCa50 in assay [5] stood at 0.33. For the same molecule, the Change in [9] is listed as 24%; in [10], 26%.
Regarding `CC1SC(=O)NN=C1c1ccc2c(c1)C1(CC1)C(=O)N2` (stereo not given), the IC50 in assay [1] was 36 nM. Besides, the Delta pCa50 in [5] amounted to 0.14.
As to `CC1[Se]C(=O)NN=C1c1ccc2c(c1)C(C)(C)C(=O)N2` (stereo not given), the IC50 in assay [1] is 540 nM. Further, the Delta pCa50 in assay [2] was 0.3.
For `CC1OC(=O)NN=C1c1ccc2c(c1)C(C)(C)C(=O)N2` (stereo not given), in that order: 960 nM and 0.04.
In assay [1], `CC1SC(=O)NN=C1c1ccc2c(c1)C1(CCCS1)C(=O)N2` (stereo not given) displayed a half-inhibitory concentration (IC50) of 1400 nM. The Delta pCa50 in assay [5] is 0.37.
In turn, `CC1(C)C(=O)Nc2cc3[nH]c(-c4ccncc4)nc3cc21` [ADIBENDAN] had an IC50 in [1] of 520 nM. Also, the Delta pCa50 in assay [11] turned out to be 0.16.
In turn, `Cc1cc(C2=NNC(=O)SC2C)cc2c1NC(=O)C2(C)C` (stereo not given) yielded an IC50 in assay [4] of 240 nM. Further, in [5], the Delta pCa50 was 0.26.
`CC1SC(=O)NN=C1c1ccc2c(c1)C(C)(C)NC(=O)N2` (stereo not given): in [5], the Delta pCa50 stood at 0.24. Besides, the Change in [9] turned out to be 9%; in assay [10], 38%.
In assay [4], `COc1cc([S+](C)[O-])ccc1-c1nc2cccnc2[nH]1` (stereo not given) [SULMAZOLE] yielded an IC50 of 140000 nM.
Take `CC1(C)C(=O)Nc2ccc(C3=NNC(=O)CC3)cc21`: the Delta pCa50 in assay [3] was -0.04.
Regarding `CSC1(C)C(=O)Nc2ccc(C3=NNC(=O)CC3)cc21` (stereo not given), the Delta pCa50 in [11] is 0.07.
On to `CC1SC(=O)NN=C1c1ccc2c(c1)C(C)(C)OC(=O)N2` (stereo not given), for which, in assay [5], the Delta pCa50 came out at 0.15. The Change in [9] is given as 13%; in assay [10], 67%.
`CC1(C)SC(=O)NN=C1c1ccc2c(c1)C(C)(C)C(=O)N2` displayed an IC50 in assay [1] of 66000 nM. The Delta pCa50 in assay [11] is -0.02.
Consider `CSC1C(=O)Nc2ccc(C3=NNC(=O)SC3)cc21` (stereo not given), for which the Delta pCa50 in assay [11] came to 0.28.
On to `CC1SC(=O)NN=C1c1ccc2c(c1)C1(CCCC1)C(=O)N2` (stereo not given), for which the IC50 in assay [1] is 1100 nM. The Delta pCa50 in assay [5] was determined as 0.35.
On to `CC1C(=O)Nc2ccc(C3=NNC(=O)SC3)cc21` (stereo not given), for which the Delta pCa50 in assay [11] was 0.15.
Consider `Cc1cc2c(cc1C1=NNC(=O)SC1C)C(C)(C)C(=O)N2` (stereo not given), for which, in assay [1], the IC50 is 3300 nM. The Delta pCa50 in [5] was -0.06.
As for `CC1SC(=O)NN=C1c1ccc2c(c1)C(C)(C)C(=O)N2` (stereo not given), the IC50 in assay [1] is 330 nM. Besides, the Delta pCa50 in [11] worked out at 0.31; in [12] it was 0.09; in assay [13], 0.24. In addition, the figures for the Change in assay [9] and in [10] were 8% and 73%, respectively.
In assay [1], `CSC1(C)C(=O)Nc2ccc(C3=NNC(=O)SC3)cc21` (stereo not given) had an IC50 of 1200 nM. The Delta pCa50 in assay [11] was 0.39.
For `O=C1CCc2cc(C3=NNC(=O)SC3)ccc2N1`, in assay [5], the Delta pCa50 was 0.
On to `CC1SC(=O)NN=C1c1ccc2c(c1)C1(SCCS1)C(=O)N2` (stereo not given), for which, in [4], the midpoint of inhibition, the IC50, lay at 350 nM. Besides, in [5], the Delta pCa50 worked out at 0.57.
`Cc1nc(O)c(N)cc1-c1ccccc1` came in with an IC50 in [1] of 18000 nM. Moreover, the Delta pCa50 in [11] came to 0.1.
Regarding `O=C1Cc2cc(C3=NNC(=O)SC3)ccc2N1`, in assay [11], the Delta pCa50 was determined as 0.08.
With `CC1(C)C(=O)Nc2ccc(C3=NNC(=O)SC3)cc21`, the Delta pCa50 in [11] stood at 0.16.
For the molecule `CSC1(C)C(=O)Nc2ccc(C3=NNC(=O)CC3C)cc21` (stereo not given), the Delta pCa50 in [11] is 0.11.
Take `CC1SC(=O)NN=C1c1ccc2c(c1)C(C)(C)CC(=O)N2` (stereo not given): in [5], the Delta pCa50 is 0.45. In addition, the Change in assay [9] is 5%; in [10], 21%.
